Publication PMC5623067 (Bioorganic & medicinal chemistry letters, 2017)
Where “and” joins values, the source holds several entries; their conditions need not be identical. Equal values may be shown once.

Key:
human topoisomerase IIα [1] = target: T1, human topoisomerase IIα (Homo sapiens, UniProt P11388); assay: Competition assay: block of etoposide-enhanced DNA cleavage; format: biochemical; settings: 100 µM etoposide; 5-100 µM compound (compound 5 up to 10 µM)
human topoisomerase IIα [2] = target: T1, human topoisomerase IIα; assay: DNA relaxation catalyzed by 150 nM topoisomerase IIα; format: biochemical; settings: 10 µM compound
Procedure, shortened: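 Negatively supercoiled DNA relaxed by 150 nM human topoisomerase IIα with test compound present. Gels show supercoiled DNA without enzyme and enzyme-treated DNA without compound as controls. Each gel is representative of 2-4 independent experiments.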

human topoisomerase IIα [3] = target: T1, human topoisomerase IIα; assay: DNA; format: biochemical; settings: kDNA decatenation
human topoisomerase IIα [4] = target: T1, human topoisomerase IIα; assay: Inhibition of topoisomerase IIα-mediated DNA cleavage in the presence of Ca2+; format: biochemical; settings: Ca2+ in place of Mg2+; 150 nM enzyme; xanthone up to 10 µM
Procedure, shortened: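 Negatively supercoiled DNA incubated with 150 nM human topoisomerase IIα and test compound. CaCl2 was added to raise baseline enzyme-mediated DNA cleavage. Cleaved DNA was resolved on gels, with controls of DNA without enzyme and enzyme without compound. Cleavage without compound was set to 100%. Gels are representative of 3 experiments, and standard deviations come from 2-3 independent experiments.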

human topoisomerase IIα [5] = target: T1, human topoisomerase IIα; assay: DNA relaxation assay; format: biochemical; settings: 3 nM enzyme; for IC50: IC50 for inhibition of DNA relaxation, negatively supercoiled DNA
human topoisomerase IIα [6] = target: T1, human topoisomerase IIα; assay: ATP hydrolysis catalyzed by topoisomerase IIα; format: biochemical; settings: up to 50 µM
[7] = Solubility limit noted in the assays; format: physicochemical; settings: only used up to 10 µM

T1 sequence (P11388 whole entry): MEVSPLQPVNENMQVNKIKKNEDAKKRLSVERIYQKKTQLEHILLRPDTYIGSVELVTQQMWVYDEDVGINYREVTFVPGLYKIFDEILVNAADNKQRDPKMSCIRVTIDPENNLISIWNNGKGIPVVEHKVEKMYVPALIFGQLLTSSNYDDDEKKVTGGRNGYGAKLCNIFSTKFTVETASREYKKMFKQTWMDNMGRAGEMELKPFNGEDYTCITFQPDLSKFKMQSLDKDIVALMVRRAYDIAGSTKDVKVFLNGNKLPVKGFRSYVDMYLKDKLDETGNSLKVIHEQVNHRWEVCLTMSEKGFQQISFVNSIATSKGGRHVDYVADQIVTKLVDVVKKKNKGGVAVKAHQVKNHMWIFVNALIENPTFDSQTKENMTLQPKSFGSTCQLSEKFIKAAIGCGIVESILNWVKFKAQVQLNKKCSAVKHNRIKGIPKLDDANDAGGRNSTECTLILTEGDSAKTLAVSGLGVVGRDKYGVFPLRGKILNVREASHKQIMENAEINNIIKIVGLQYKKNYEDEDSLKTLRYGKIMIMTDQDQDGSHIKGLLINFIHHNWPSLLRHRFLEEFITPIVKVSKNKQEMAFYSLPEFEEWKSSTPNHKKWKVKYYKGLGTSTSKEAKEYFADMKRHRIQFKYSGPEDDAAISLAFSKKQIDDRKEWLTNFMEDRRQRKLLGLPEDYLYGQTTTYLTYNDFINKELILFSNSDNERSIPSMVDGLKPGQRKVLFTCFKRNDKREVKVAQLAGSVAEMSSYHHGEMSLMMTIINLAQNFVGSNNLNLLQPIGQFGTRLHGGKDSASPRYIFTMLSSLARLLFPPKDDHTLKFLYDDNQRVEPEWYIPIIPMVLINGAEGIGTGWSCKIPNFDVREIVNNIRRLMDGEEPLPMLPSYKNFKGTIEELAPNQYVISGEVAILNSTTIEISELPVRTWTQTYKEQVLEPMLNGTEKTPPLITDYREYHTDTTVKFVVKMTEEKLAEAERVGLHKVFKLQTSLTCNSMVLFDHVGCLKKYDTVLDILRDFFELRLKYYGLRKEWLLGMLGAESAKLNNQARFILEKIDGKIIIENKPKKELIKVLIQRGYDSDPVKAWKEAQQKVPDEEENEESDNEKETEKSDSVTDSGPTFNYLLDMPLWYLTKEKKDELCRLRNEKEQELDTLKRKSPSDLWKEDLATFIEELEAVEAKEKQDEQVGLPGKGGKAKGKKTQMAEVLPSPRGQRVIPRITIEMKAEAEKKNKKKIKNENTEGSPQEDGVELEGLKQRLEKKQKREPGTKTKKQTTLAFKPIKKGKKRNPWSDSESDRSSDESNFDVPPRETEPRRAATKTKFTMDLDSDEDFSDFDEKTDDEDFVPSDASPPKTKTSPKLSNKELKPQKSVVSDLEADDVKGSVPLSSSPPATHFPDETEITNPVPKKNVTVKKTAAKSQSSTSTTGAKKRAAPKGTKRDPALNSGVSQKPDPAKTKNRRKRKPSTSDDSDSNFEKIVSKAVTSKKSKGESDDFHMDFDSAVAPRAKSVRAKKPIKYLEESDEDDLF

Compound	ability to block DNA cleavage enhancement by etoposide (human topoisomerase IIα [1])	inhibition of DNA relaxation by 150 nM enzyme (human topoisomerase IIα [2])	order of potency in decatenation assay (human topoisomerase IIα [3])	inhibition of enzyme-mediated DNA cleavage (human topoisomerase IIα [4])	IC50 (human topoisomerase IIα [5])	inhibition of ATP hydrolysis in the absence of DNA (human topoisomerase IIα [6])	solubility in assay [7]	ability to inhibit DNA relaxation at 10 µM (human topoisomerase IIα [5]; 10 µM)
Cl.Cl.NCCCNCC(O)COc1cc(O)c2c(=O)c3ccccc3oc2c1 (stereo not drawn) [compound 2]	competed with etoposide	complete (or near complete) inhibition	much more potent than compound 6	do not inhibit the DNA cleavage step	–	–	–	–
NCCCCNCCCNCC(O)COc1cc(O)c2c(=O)c3ccccc3oc2c1.O=C(O)C(F)(F)F.O=C(O)C(F)(F)F.O=C(O)C(F)(F)F (stereo not drawn) [compound 4]	competed with etoposide	complete (or near complete) inhibition	much more potent than compound 6	do not inhibit the DNA cleavage step	2.5 to 5 µM and < 5 µM	no inhibition was observed	–	–
Cl.Cl.Cl.Cl.NCCCNCCCCNCCCNCC(O)COc1cc(O)c2c(=O)c3ccccc3oc2c1 (stereo not drawn) [compound 5]	competed with etoposide	complete (or near complete) inhibition	much more potent than compound 6	do not inhibit the DNA cleavage step	~1 µM and < 5 µM	–	solubility issues	–
O=c1c2ccccc2oc2cc(O)cc(O)c12 [compound 6, 1,3-dyhydroxy-9h-xanthen-9-one]	–	no ability to inhibit DNA relaxation	–	–	–	–	–	no ability to inhibit DNA relaxation
